The source made the active and inactive calls. The rule behind the calls is not given here.

This is an account of results in ChEMBL document CHEMBL1938318, “Design, synthesis and evaluation of novel molecules with a diphenyl ether nucleus as potential antitubercular agents” (Bioorg Med Chem Lett, 2012).

In test [1] the test system is Mycobacterium tuberculosis. Briefly: Antitubercular activity against Mycobacterium bovis BCG infected in BALB/c mouse assessed as log reduction in CFU in lungs at 25 mg/kg, po qd administered 48 hrs post infection for 6 weeks measured after 6 weeks (reference value: 4.64+/-0.17 log10CFU). It is filed as functional, variant bovis BCG. In short, it runs like this: (§1)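 Female BALB/c mice infected intravenously with approx. 1 × 10⁵ CFU M. bovis BCG; compound given orally at 25 mg/kg once daily for six weeks, then sacrificed. Lung and spleen homogenates plated on modified Lowenstein-Jensen medium, colonies counted after six weeks at 37 °C; mean log10 CFU per organ versus vehicle-treated group (n = 6–8 mice/group).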

The test system of test [2] is Mycobacterium tuberculosis. In words: Antitubercular activity against Mycobacterium bovis BCG infected in BALB/c mouse assessed as log reduction in CFU in spleen at 25 mg/kg, po qd administered 48 hrs post infection for 6 weeks measured after 6 weeks (reference value: 4.79+/-0.25 log10CFU). The format is functional, variant bovis BCG. Put shortly: as §1
Test [3] concerns Mycobacterium tuberculosis. In words: Antitubercular activity against Mycobacterium bovis BCG infected in BALB/c mouse assessed as reduction in peribronchial accumulation of lymphocytes in lungs at 25 mg/kg, po qd administered 48 hrs post infection for 6 weeks by hematoxylin/eosin staining. Set-up: dose 25 mg/kg. It is filed as functional, organism-based. As to conditions: variant bovis BCG.

Test [4] relates to Mycobacterium tuberculosis. In words: Antitubercular activity against Mycobacterium bovis BCG infected in BALB/c mouse assessed as reduction in perivascular accumulation of epitheloid macrophages in lungs at 25 mg/kg, po qd administered 48 hrs post infection for 6 weeks by hematoxylin/eosin staining. Set-up: dose 25 mg/kg. The settings on record: variant bovis BCG. It is filed as functional, organism-based.

The subject of test [5] is Mycobacterium tuberculosis. Briefly: Antitubercular activity against Mycobacterium bovis BCG infected in BALB/c mouse assessed as reduction in peribronchial accumulation of epitheloid macrophages in lungs at 25 mg/kg, po qd administered 48 hrs post infection for 6 weeks by hematoxylin/eosin staining. It is filed as functional, organism-based. Set-up: dose 25 mg/kg. As to conditions: variant bovis BCG.

Test [6] concerns Mycobacterium tuberculosis. In words: Antitubercular activity against Mycobacterium bovis BCG infected in BALB/c mouse assessed as reduction in peribronchial accumulation of granulocytes in lungs at 25 mg/kg, po qd administered 48 hrs post infection for 6 weeks by hematoxylin/eosin staining. Set-up: dose 25 mg/kg. As to conditions: variant bovis BCG. It is filed as functional, organism-based.

The subject of test [7] is Mycobacterium tuberculosis. In words: Antitubercular activity against Mycobacterium bovis BCG infected in BALB/c mouse assessed as reduction in perivascular accumulation of lymphocytes in lungs at 25 mg/kg, po qd administered 48 hrs post infection for 6 weeks by hematoxylin/eosin staining. The settings on record: variant bovis BCG. Set-up: dose 25 mg/kg. The format is functional, organism-based.

Test [8] deals with Mycobacterium tuberculosis. In words: Antitubercular activity against Mycobacterium bovis BCG infected in BALB/c mouse assessed as reduction in perivascular accumulation of granulocytes in lungs at 25 mg/kg, po qd administered 48 hrs post infection for 6 weeks by hematoxylin/eosin staining. The settings on record: variant bovis BCG. It is filed as functional, organism-based. Set-up: dose 25 mg/kg.

Consider `NNC(=O)c1ccncc1` [ISONIAZID], for which the log10cfu in test [1] is given as 2; in test [2], 3.

For `O=C(Cc1cccc(Oc2ccccc2)c1)Nc1ccc(Cl)c(Cl)c1`, the log10cfu in test [1] and in test [2] was 2 each time. Further, the result in test [3], in test [4], in test [5], in test [6], in test [7] and in test [8] was Active.
